Test results from ChEMBL document CHEMBL1821590, “Novel dihydropyrimidines and its pyrazole derivatives: synthesis and pharmacological screening” (Eur J Med Chem, 2011).
Values after ≈ are worked out from the molar mass of the structure shown.

What was measured:
Format in all cases: functional
[1] = Antioxidant activity assessed as nitric oxide radical scavenging activity after 150 mins
Summary of the method: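 10 mM sodium nitroprusside (4 mL), PBS pH 7.4 (1 mL) and sample or ascorbic acid in DMSO (1 mL, 12.5–100 µg/mL), incubated 150 min at 25 °C. Nitrite detected with sulphanilic acid (5 min) then naphthylethylenediamine (30 min, diffused light). Read at […]. Triplicate. % inhibition = [1 − (Vt/Vc)] × 100. IC50 derived from it.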

[2] = Antioxidant activity assessed as hydrogen peroxide scavenging activity after 10 mins
Summary of the method: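 H2O2 (20 mM) in PBS pH 7.4. 1 mL of sample or ascorbic acid in methanol (12.5–100 µg/mL) added to 2 mL H2O2 solution. A230 read after 10 min. % inhibition = [1 − (Vt/Vc)] × 100. Triplicate, averaged. IC50 derived from % inhibition across concentrations.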

[3] = Antioxidant activity assessed as inhibition of lipid peroxidation using egg lecithin liposomes incubated for 1 hr
Summary of the method: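 Egg lecithin (3 mg/mL, phosphate buffer pH 7.4) sonicated 10 min to form liposomes. Sample or ascorbic acid (12.5–100 µg/mL) added. Peroxidation induced with FeCl3 and L-ascorbic acid, 1 h at 37 °C. Stopped with HCl/TCA/TBA/BHA, boiled 15 min, centrifuged, supernatant read at 532 nm. Triplicate. % inhibition vs control. IC50 derived.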

[4] = Antioxidant activity assessed as potassium ferricyanide ion reducing power after 20 mins
Summary of the method: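 Oyaizu method. Samples or ascorbic acid in DMF (12.5–100 µg/mL) mixed with 0.2 M phosphate buffer pH 6.6 and 1% potassium ferricyanide, 20 min at 50 °C. 10% TCA added, centrifuged. Supernatant mixed with water and 0.1% FeCl3, read at 700 nm. % = [(Vt/Vc) − 1] × 100. IC50 derived.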

[5] = Antiinflammatory activity assessed as inhibition of albumin denaturation at 100 ug/ml by UV-visible spectrophotometry
Summary of the method: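 Compounds dissolved in minimal DMF, diluted in PBS pH 7.4 (final DMF <2.5%). 1 mL test solution (100 µg/mL) plus 1 mL 1% albumin in PBS, 15 min at 27 ± 1 °C, then heated 10 min at 60 ± 1 °C. After cooling, turbidity read at 660 nm. % inhibition = [(Vt/Vc) − 1] × 100 against a no-drug control. Triplicate, averaged. Diclofenac standard.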

Metaphire posthuma [6] = assay: Anthelmintic activity against Pheretima posthuma assessed as time taken for complete parasite paralysis at 0.1% w/v
Summary of the method: (§1)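 Earthworms (Pheretima posthuma) exposed to test solutions at 0.1, 0.2 and 0.5% w/v; time in minutes to complete paralysis (worms motionless) recorded. Albendazole as standard. Mean of three determinations ± S.D.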

Metaphire posthuma [7] = assay: Anthelmintic activity against Pheretima posthuma assessed as time taken for complete parasite paralysis at 0.2% w/v; summary of the method: as §1
Metaphire posthuma [8] = assay: Anthelmintic activity against Pheretima posthuma assessed as time taken for complete parasite paralysis at 0.5% w/v; summary of the method: as §1
Metaphire posthuma [9] = assay: Anthelmintic activity against Pheretima posthuma assessed as time taken for parasite death at 0.1% w/v
Summary of the method: (§2)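 Earthworms (Pheretima posthuma, spelled Perituma posthuma in text) exposed to test compounds at 0.1, 0.2 and 0.5% w/v. Albendazole served as standard, with an untreated control. Paralysis was recorded as the time until worms became motionless, then time to death was recorded, in minutes. Each value is the mean of three determinations with S.D.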

Metaphire posthuma [10] = assay: Anthelmintic activity against Pheretima posthuma assessed as time taken for parasite death at 0.2% w/v; summary of the method: as §2
Metaphire posthuma [11] = assay: Anthelmintic activity against Pheretima posthuma assessed as time taken for parasite death at 0.5% w/v; summary of the method: as §2
Escherichia coli [12] = assay: Antimicrobial activity against Escherichia coli at 25 ug/ml by agar plate diffusion technique; details: read-out: IZ
Summary of the method: (§3)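 Agar plate diffusion against E. coli, P. aeruginosa, S. aureus and B. subtilis, with compounds at 25, 50 and 100 µg/mL. Streptomycin as standard.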

Escherichia coli [13] = assay: Antimicrobial activity against Escherichia coli at 50 ug/ml by agar plate diffusion technique; details: read-out: IZ; summary of the method: as §3
Escherichia coli [14] = assay: Antimicrobial activity against Escherichia coli at 100 ug/ml by agar plate diffusion technique; details: read-out: IZ; summary of the method: as §3
Pseudomonas aeruginosa [15] = assay: Antimicrobial activity against Pseudomonas aeruginosa at 25 ug/ml by agar plate diffusion technique; details: read-out: IZ; summary of the method: as §3
Pseudomonas aeruginosa [16] = assay: Antimicrobial activity against Pseudomonas aeruginosa at 50 ug/ml by agar plate diffusion technique; details: read-out: IZ; summary of the method: as §3
Pseudomonas aeruginosa [17] = assay: Antimicrobial activity against Pseudomonas aeruginosa at 100 ug/ml by agar plate diffusion technique; details: read-out: IZ; summary of the method: as §3
Bacillus subtilis [18] = assay: Antimicrobial activity against Bacillus subtilis at 25 ug/ml by agar plate diffusion technique; details: read-out: IZ; summary of the method: as §3
Bacillus subtilis [19] = assay: Antimicrobial activity against Bacillus subtilis at 50 ug/ml by agar plate diffusion technique; details: read-out: IZ; summary of the method: as §3
Bacillus subtilis [20] = assay: Antimicrobial activity against Bacillus subtilis at 100 ug/ml by agar plate diffusion technique; details: read-out: IZ; summary of the method: as §3
Staphylococcus aureus [21] = assay: Antimicrobial activity against Staphylococcus aureus at 25 ug/ml by agar plate diffusion technique; details: read-out: IZ; summary of the method: as §3
Staphylococcus aureus [22] = assay: Antimicrobial activity against Staphylococcus aureus at 50 ug/ml by agar plate diffusion technique; details: read-out: IZ; summary of the method: as §3
Staphylococcus aureus [23] = assay: Antimicrobial activity against Staphylococcus aureus at 100 ug/ml by agar plate diffusion technique; details: read-out: IZ; summary of the method: as §3
Candida albicans [24] = assay: Antimicrobial activity against Candida albicans at 25 ug/ml by paper disc method; details: read-out: IZ
Summary of the method: (§4)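 Paper disc method against A. niger and C. albicans, with compounds at 25, 50 and 100 µg/mL. Amphotericin-B as standard.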

Candida albicans [25] = assay: Antimicrobial activity against Candida albicans at 50 ug/ml by paper disc method; details: read-out: IZ; summary of the method: as §4
Candida albicans [26] = assay: Antimicrobial activity against Candida albicans at 100 ug/ml by paper disc method; details: read-out: IZ; summary of the method: as §4
Aspergillus niger [27] = assay: Antimicrobial activity against Aspergillus niger at 25 ug/ml by paper disc method; details: read-out: IZ; summary of the method: as §4
Aspergillus niger [28] = assay: Antimicrobial activity against Aspergillus niger at 50 ug/ml by paper disc method; details: read-out: IZ; summary of the method: as §4
Aspergillus niger [29] = assay: Antimicrobial activity against Aspergillus niger at 100 ug/ml by paper disc method; details: read-out: IZ; summary of the method: as §4

SMILES | IC50 [1] | IC50 [2] | IC50 [3] | IC50 [4] | inhibition [5] | Time (Metaphire posthuma [6]) | Time (Metaphire posthuma [7]) | Time (Metaphire posthuma [8]) | Time (Metaphire posthuma [9]) | Time (Metaphire posthuma [10]) | Time (Metaphire posthuma [11]) | zone of inhibition at 25 µg/mL (Escherichia coli [12]) | zone of inhibition at 50 µg/mL (Escherichia coli [13]) | zone of inhibition at 100 µg/mL (Escherichia coli [14]) | zone of inhibition at 25 µg/mL (Pseudomonas aeruginosa [15]) | zone of inhibition at 50 µg/mL (Pseudomonas aeruginosa [16]) | zone of inhibition at 100 µg/mL (Pseudomonas aeruginosa [17]) | zone of inhibition at 25 µg/mL (Bacillus subtilis [18]) | zone of inhibition at 50 µg/mL (Bacillus subtilis [19]) | zone of inhibition at 100 µg/mL (Bacillus subtilis [20]) | also measured
CSc1nc(-c2cccc(O)c2O)c(C#N)c(=O)n1C | 53 µg/mL (≈ 183 µM) | 37 µg/mL (≈ 128 µM) | 41 µg/mL (≈ 142 µM) | 48 µg/mL (≈ 166 µM) | 44.1% | 58.04 min | 62.28 min | 50.1 min | 65.29 min | 65.5 min | 61.02 min | 7.28 mm | 8.78 mm | 10.4 mm | 7.67 mm | 8.12 mm | 12.7 mm | 13 mm | 15.8 mm | 24.4 mm | zone of inhibition at 25 µg/mL (Staphylococcus aureus [21]): 8.7 mm; zone of inhibition at 50 µg/mL (Staphylococcus aureus [22]): 10.6 mm; zone of inhibition at 100 µg/mL (Staphylococcus aureus [23]): 13.6 mm; zone of inhibition at 25 µg/mL (Candida albicans [24]): 9.48 mm; zone of inhibition at 50 µg/mL (Candida albicans [25]): 13.9 mm; zone of inhibition at 100 µg/mL (Candida albicans [26]): 21 mm; zone of inhibition at 25 µg/mL (Aspergillus niger [27]): 8.4 mm; zone of inhibition at 50 µg/mL (Aspergillus niger [28]): 10.8 mm; zone of inhibition at 100 µg/mL (Aspergillus niger [29]): 17.1 mm
CCOC(=O)c1cnn(-c2nc(-c3cccc(O)c3O)c(C#N)c(=O)n2C)c1N | 58 µg/mL (≈ 146 µM) | 53 µg/mL (≈ 134 µM) | 49 µg/mL (≈ 124 µM) | 41 µg/mL (≈ 103 µM) | 57.6% | 60.22 min | 65.54 min | 53.34 min | 70.56 min | 75.78 min | 60.74 min | 13.1 mm | 16 mm | 22.9 mm | 10.3 mm | 12.8 mm | 20.3 mm | 14.4 mm | 15.1 mm | 21.8 mm | zone of inhibition at 25 µg/mL (Staphylococcus aureus [21]): 12.7 mm; zone of inhibition at 50 µg/mL (Staphylococcus aureus [22]): 16.1 mm; zone of inhibition at 100 µg/mL (Staphylococcus aureus [23]): 20.3 mm; zone of inhibition at 25 µg/mL (Candida albicans [24]): 10.4 mm; zone of inhibition at 50 µg/mL (Candida albicans [25]): 13.3 mm; zone of inhibition at 100 µg/mL (Candida albicans [26]): 17.7 mm; zone of inhibition at 25 µg/mL (Aspergillus niger [27]): 9.48 mm; zone of inhibition at 50 µg/mL (Aspergillus niger [28]): 11.7 mm; zone of inhibition at 100 µg/mL (Aspergillus niger [29]): 17.2 mm
CCOC(=O)c1cnn(-c2nc(-c3ccc(Cl)cc3)c(C#N)c(=O)n2C)c1N | 87 µg/mL (≈ 218 µM) | 94 µg/mL (≈ 236 µM) | 88 µg/mL (≈ 221 µM) | 64 µg/mL (≈ 160 µM) | 64.6% | 49.28 min | 41.03 min | 34.76 min | 64.72 min | 58.23 min | 56.33 min | 14.7 mm | 19.5 mm | 25 mm | 11.8 mm | 17.1 mm | 25.7 mm | 14.2 mm | 16.7 mm | 25.4 mm | zone of inhibition at 25 µg/mL (Staphylococcus aureus [21]): 13.1 mm; zone of inhibition at 50 µg/mL (Staphylococcus aureus [22]): 17.1 mm; zone of inhibition at 100 µg/mL (Staphylococcus aureus [23]): 22 mm; zone of inhibition at 25 µg/mL (Candida albicans [24]): 12.2 mm; zone of inhibition at 50 µg/mL (Candida albicans [25]): 16 mm; zone of inhibition at 100 µg/mL (Candida albicans [26]): 21.8 mm; zone of inhibition at 25 µg/mL (Aspergillus niger [27]): 11.6 mm; zone of inhibition at 50 µg/mL (Aspergillus niger [28]): 15.6 mm; zone of inhibition at 100 µg/mL (Aspergillus niger [29]): 23.8 mm
